Assay results as given in ChEMBL document CHEMBL3112420, “Discovery of 8-cyclopentyl-2-[4-(4-methyl-piperazin-1-yl)-phenylamino]-7-oxo-7,8-dihydro-pyrido[2,3-d]pyrimidine-6-carbonitrile (7x) as a potent inhibitor of cyclin-dependent kinase 4 (CDK4) and AMPK-related kinase 5 (ARK5)” (J Med Chem, 2014).
pIC50: −log10 of the molar value. Activity calls are given as the source filed them. The calls are words filed in the database; no cut-off is given here.

Experiments:
2008 = experiment: Cytotoxicity against human 2008 cells after 96 hrs by Cell-Titer Blue assay; type: functional; conditions: Homo sapiens, 2008, 96 h
MCF7 [1] = experiment: Cell cycle arrest in human MCF7 cells assessed as accumulation at G1 phase at 0.5 to 1 uM after 24 hrs by propidium iodide staining-based flow cytometric analysis; type: functional
Summary of the method: (§1)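 Cells plated at 1.0 × 10^6 per dish, then treated 24 h later with increasing concentrations for 24 h. Floating and adherent cells were pooled, PBS-washed and fixed in ice-cold 70% ethanol for at least 24 h. They were then stained with propidium iodide plus RNase A for 30 min at 37 °C. Percentage of cells in each phase was read by flow cytometry.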

MDA-MB-231 [2] = experiment: Cell cycle arrest in human MDA-MB-231 cells assessed as accumulation at sub-G1 phase at 0.5 to 1 uM after 48 hrs by propidium iodide staining-based flow cytometric analysis; type: functional
K562 = experiment: Cytotoxicity against human K562 cells after 96 hrs by Cell-Titer Blue assay; type: functional, cell-based; conditions: K562, 96 h
[3] = target: Receptor-type tyrosine-protein kinase FLT3 (Homo sapiens, UniProt P36888); experiment: Inhibition of FLT3 (unknown origin)
Sequence of Receptor-type tyrosine-protein kinase FLT3 (P36888 whole entry): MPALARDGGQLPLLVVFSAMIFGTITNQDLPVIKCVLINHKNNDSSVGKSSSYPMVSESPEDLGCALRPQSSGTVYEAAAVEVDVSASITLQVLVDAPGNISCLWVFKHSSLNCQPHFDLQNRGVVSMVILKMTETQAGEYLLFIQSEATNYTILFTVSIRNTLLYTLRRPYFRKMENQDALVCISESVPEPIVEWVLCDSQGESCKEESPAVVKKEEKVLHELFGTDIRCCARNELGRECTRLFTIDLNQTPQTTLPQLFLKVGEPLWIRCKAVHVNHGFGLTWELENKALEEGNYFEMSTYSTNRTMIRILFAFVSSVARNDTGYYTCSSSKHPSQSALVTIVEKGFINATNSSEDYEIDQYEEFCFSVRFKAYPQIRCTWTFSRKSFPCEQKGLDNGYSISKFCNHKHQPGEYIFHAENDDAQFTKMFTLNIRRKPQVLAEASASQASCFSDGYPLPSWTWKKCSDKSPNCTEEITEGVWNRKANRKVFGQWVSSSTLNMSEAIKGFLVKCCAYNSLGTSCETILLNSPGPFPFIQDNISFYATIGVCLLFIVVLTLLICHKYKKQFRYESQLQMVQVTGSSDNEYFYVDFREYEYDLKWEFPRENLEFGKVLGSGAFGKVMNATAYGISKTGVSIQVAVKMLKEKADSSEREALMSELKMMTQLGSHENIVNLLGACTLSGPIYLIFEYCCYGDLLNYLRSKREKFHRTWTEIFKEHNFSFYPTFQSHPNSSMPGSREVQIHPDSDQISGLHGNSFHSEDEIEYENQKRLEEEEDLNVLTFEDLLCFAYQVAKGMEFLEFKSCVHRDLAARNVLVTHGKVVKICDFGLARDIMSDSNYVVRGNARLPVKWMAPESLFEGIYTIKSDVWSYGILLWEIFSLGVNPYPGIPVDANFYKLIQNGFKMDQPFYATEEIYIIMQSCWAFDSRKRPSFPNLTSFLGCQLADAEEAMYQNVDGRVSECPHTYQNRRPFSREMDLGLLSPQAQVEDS

[4] = target: Cyclin-dependent kinase 4/cyclin D1 (Homo sapiens) (UniProt P11802+P24385); experiment: Inhibition of recombinant CDK4/cyclinD1 in human MCF7 cells assessed as inhibition of retinoblastoma phosphorylation at Ser780 at 0.5 to 5 uM after 24 hrs by Western blotting analysis; type: cell-based
Summary of the method: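 Breast carcinoma cells were given increasing concentrations for 24 h. Total lysates (100 μg, 10% SDS-PAGE) were immunoblotted with antibodies against Ser780-phosphorylated and non-phosphorylated RB. Bands were read on an infrared scanning system.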

A549 = experiment: Cytotoxicity against human A549 cells after 96 hrs by Cell-Titer Blue assay; type: functional; conditions: A549, 96 h
Mus musculus [5] = experiment: Toxicity in CD-1 mouse xenografted with human MDA-MB-231 cells assessed as weight loss at 100 to 200 mg/kg, ip measured for 7 days; type: organism-based; parameters: dose 100-200 mg/kg, route intraperitoneal; conditions: in vivo, 168 h
[6] = Cytotoxicity against human SKBR3 cells after 96 hrs by Cell-Titer Blue assay; type: functional; conditions: SK-BR-3, 96 h
[7] = target: Tyrosine-protein kinase Fyn (Homo sapiens, UniProt P06241); experiment: Inhibition of FYN (unknown origin)
Sequence of Tyrosine-protein kinase Fyn (P06241 whole entry): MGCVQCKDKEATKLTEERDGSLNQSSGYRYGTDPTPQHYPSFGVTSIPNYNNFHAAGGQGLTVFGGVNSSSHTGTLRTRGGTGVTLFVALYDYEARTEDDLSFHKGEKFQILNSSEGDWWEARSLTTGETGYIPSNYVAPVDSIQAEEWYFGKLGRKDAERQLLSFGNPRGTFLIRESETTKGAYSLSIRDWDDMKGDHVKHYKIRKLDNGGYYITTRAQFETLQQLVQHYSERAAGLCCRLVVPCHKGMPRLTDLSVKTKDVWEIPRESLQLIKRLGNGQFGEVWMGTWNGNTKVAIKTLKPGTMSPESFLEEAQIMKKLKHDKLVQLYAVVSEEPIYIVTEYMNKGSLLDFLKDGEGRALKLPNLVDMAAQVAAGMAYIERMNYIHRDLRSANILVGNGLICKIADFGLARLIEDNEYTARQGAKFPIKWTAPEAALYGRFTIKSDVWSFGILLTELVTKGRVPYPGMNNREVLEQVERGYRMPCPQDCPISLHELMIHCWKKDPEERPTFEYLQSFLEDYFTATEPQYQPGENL

HeLa = experiment: Cytotoxicity against human HeLa cells after 96 hrs by Cell-Titer Blue assay; type: functional
[8] = Cytotoxicity against human HCC1428 cells after 96 hrs by Cell-Titer Blue assay; type: functional; conditions: HCC1428, 96 h
MCF7 [9] = experiment: Induction of apoptosis in human MCF7 cells assessed as PARP cleavage after 24 hrs by Western blotting analysis; type: functional, cell-based
NCI-N87 = experiment: Cytotoxicity against human NCI-N87 cells after 96 hrs by Cell-Titer Blue assay; type: functional; conditions: NCI-N87, 96 h
CDK6/cyclin D1 = CDK6/cyclin D1 (Homo sapiens, UniProt Q00534); experiment: Inhibition of CDK6/cyclinD1 (unknown origin); type: protein-complex assay
Sequence of CDK6/cyclin D1 (P24385 whole entry): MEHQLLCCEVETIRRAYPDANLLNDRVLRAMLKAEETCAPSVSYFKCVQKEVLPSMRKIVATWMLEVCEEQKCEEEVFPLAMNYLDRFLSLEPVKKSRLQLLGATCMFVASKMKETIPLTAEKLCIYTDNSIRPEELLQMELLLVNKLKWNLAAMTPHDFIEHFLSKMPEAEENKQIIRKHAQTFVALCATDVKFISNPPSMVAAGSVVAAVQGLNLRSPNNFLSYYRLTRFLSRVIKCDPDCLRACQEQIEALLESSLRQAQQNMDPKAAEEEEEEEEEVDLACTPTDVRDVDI
Sequence of CDK6/cyclin D1 (Q00534 whole entry): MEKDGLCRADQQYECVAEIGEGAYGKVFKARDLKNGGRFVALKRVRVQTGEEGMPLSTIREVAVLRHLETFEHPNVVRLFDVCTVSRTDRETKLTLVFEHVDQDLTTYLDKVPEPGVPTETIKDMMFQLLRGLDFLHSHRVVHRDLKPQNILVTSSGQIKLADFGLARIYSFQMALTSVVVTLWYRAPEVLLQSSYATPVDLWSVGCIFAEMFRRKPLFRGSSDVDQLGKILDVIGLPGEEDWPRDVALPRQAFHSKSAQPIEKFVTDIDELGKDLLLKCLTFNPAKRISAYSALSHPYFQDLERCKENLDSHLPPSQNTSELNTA

[10] = Cytotoxicity against human Z138C cells after 96 hrs by Cell-Titer Blue assay; type: functional
[11] = Cytotoxicity against human SNU475 cells after 96 hrs by Cell-Titer Blue assay; type: functional; conditions: SNU-475, 96 h
[12] = Cytotoxicity against human SNU449 cells after 96 hrs by Cell-Titer Blue assay; type: functional; conditions: SNU-449, 96 h
[13] = Cytotoxicity against human DLD1 cells after 96 hrs by Cell-Titer Blue assay; type: functional; conditions: DLD-1, 96 h
MDA-MB-231 [14] = experiment: Induction of apoptosis in human MDA-MB-231 cells assessed as PARP cleavage after 24 hrs by Western blotting analysis; type: functional, cell-based
SW480 = experiment: Cytotoxicity against human SW480 cells after 96 hrs by Cell-Titer Blue assay; type: functional; conditions: SW480, 96 h
MDA-MB-231 [15] = experiment: Cell cycle arrest in human MDA-MB-231 cells assessed as accumulation at G1 phase at 0.5 to 1 uM after 24 hrs by propidium iodide staining-based flow cytometric analysis; type: functional; summary of the method: as §1
MCF7 [16] = experiment: Cell cycle arrest in human MCF7 cells assessed as accumulation at sub-G1 phase at 0.5 to 1 uM after 48 hrs by propidium iodide staining-based flow cytometric analysis; type: functional
Mus musculus [17] = experiment: Toxicity in NCR nude mouse xenografted with human MDA-MB-231 cells assessed as weight loss at 50 mg/kg, ip […] administered on alternative days measured every 2 days up to 21 days; type: organism-based; parameters: dose 50 mg/kg, route intraperitoneal; conditions: in vivo
Summary of the method: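 MDA-MB-231 cells orthotopically implanted into mammary fat pads of 6–8 week old female nude mice (n=11 per group). Dosing began when average tumour volume reached 100 mm3. Lactate salt in PBS or vehicle was given intraperitoneally every other day (Q2D). Tumour volumes and body weights were recorded every 2 days over 21 days; mean ± SEM.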

[18] = Cytotoxicity against human BT20 cells after 96 hrs by Cell-Titer Blue assay; type: functional; conditions: BT-20, 96 h
[19] = Cytotoxicity against human SNU5 cells after 96 hrs by Cell-Titer Blue assay; type: functional; conditions: SNU-5, 96 h
[20] = target: Tyrosine-protein kinase ABL1 (Homo sapiens, UniProt P00519); experiment: Inhibition of ABL (unknown origin)
Sequence of Tyrosine-protein kinase ABL1 (P00519 whole entry): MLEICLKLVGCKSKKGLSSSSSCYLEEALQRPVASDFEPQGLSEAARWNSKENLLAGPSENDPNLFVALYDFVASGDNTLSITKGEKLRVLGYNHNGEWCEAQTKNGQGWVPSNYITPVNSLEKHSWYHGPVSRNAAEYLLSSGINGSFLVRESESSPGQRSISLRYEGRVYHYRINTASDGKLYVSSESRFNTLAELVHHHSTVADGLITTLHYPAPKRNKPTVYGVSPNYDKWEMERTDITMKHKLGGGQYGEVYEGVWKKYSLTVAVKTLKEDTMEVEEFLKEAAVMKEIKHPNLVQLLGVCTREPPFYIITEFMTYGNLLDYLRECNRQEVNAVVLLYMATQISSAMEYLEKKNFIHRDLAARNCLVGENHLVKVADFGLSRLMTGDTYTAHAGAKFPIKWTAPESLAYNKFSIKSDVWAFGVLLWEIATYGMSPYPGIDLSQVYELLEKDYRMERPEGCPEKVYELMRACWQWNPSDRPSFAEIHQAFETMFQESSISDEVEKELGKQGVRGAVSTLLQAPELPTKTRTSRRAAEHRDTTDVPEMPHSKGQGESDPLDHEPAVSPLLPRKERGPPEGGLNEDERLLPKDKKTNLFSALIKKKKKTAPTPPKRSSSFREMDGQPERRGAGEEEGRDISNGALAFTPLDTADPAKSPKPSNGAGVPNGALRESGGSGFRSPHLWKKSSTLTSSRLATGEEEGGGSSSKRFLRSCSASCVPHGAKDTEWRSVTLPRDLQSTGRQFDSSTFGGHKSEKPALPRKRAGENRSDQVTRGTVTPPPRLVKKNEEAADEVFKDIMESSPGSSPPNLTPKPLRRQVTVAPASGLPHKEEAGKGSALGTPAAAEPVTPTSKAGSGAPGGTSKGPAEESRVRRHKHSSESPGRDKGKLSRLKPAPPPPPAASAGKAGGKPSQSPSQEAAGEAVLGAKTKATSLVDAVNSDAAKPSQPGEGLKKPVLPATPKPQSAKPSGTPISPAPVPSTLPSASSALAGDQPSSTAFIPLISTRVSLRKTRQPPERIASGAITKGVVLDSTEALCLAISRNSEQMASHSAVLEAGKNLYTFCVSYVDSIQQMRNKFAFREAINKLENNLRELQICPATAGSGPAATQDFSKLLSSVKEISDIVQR

MDA-MB-468 = experiment: Cytotoxicity against human MDA-MB-468 cells after 96 hrs by Cell-Titer Blue assay; type: functional; conditions: MDA-MB-468, 96 h
SK-OV-3 = experiment: Cytotoxicity against human SKOV3 cells after 96 hrs by Cell-Titer Blue assay; type: functional; conditions: SK-OV-3, 96 h
[21] = target: Cyclin-dependent kinase 4/cyclin D1 (Homo sapiens, UniProt P11802); experiment: Inhibition of CDK4/cyclinD1 (unknown origin); type: protein-complex assay
Sequence of Cyclin-dependent kinase 4/cyclin D1 (P11802 whole entry): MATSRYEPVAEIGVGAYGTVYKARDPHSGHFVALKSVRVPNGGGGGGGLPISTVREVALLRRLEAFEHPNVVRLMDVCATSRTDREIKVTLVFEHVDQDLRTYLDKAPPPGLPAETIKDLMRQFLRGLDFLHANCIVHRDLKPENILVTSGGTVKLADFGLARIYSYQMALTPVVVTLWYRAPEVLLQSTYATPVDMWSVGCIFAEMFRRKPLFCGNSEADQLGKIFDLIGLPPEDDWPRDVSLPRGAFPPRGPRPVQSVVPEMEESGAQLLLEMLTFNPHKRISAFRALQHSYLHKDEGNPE
Sequence of Cyclin-dependent kinase 4/cyclin D1 (P24385 whole entry, further chain): as the sequence (P24385 whole entry) above

HCT-15 = experiment: Cytotoxicity against human HCT15 cells after 96 hrs by Cell-Titer Blue assay; type: functional; conditions: HCT-15, 96 h
DU-145 = experiment: Cytotoxicity against human DU145 cells after 96 hrs by Cell-Titer Blue assay; type: functional, cell-based; conditions: DU-145, 96 h
[22] = Cytotoxicity against human U87 cells after 96 hrs by Cell-Titer Blue assay; type: functional, U-87MG ATCC; conditions: U-87 MG
MDA-MB-231 [23] = experiment: Induction of apoptosis in human MDA-MB-231 cells assessed as PARP cleavage at 1 to 10 uM after 24 hrs by Western blotting analysis; type: functional, cell-based
[24] = Cytotoxicity against human HFL cells after 96 hrs by Cell-Titer Blue assay; type: cell-based
MDA-MB-231 [25] = experiment: Inhibition of PI3K in human MDA-MB-231 cells assessed as inhibition of Akt phosphorylation at Ser473 at 0.1 to 10 uM after 24 hrs by Western blotting analysis; type: cell-based
Summary of the method: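 Total lysates (100 μg) were run on 10% SDS-PAGE and immunoblotted for Ser473-phosphorylated and total AKT, with GAPDH as loading control. Detection used infrared-dye secondary antibodies.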

MCF7 [26] = experiment: Induction of apoptosis in human MCF7 cells assessed as PARP cleavage at 1 to 10 uM after 24 hrs by Western blotting analysis; type: functional, cell-based
[27] = Cytotoxicity against human SNU398 cells after 96 hrs by Cell-Titer Blue assay; type: functional; conditions: SNU-398, 96 h
[28] = target: Platelet-derived growth factor receptor beta (Homo sapiens, UniProt P09619); experiment: Inhibition of PDGFRbeta (unknown origin)
Sequence of Platelet-derived growth factor receptor beta (P09619 whole entry): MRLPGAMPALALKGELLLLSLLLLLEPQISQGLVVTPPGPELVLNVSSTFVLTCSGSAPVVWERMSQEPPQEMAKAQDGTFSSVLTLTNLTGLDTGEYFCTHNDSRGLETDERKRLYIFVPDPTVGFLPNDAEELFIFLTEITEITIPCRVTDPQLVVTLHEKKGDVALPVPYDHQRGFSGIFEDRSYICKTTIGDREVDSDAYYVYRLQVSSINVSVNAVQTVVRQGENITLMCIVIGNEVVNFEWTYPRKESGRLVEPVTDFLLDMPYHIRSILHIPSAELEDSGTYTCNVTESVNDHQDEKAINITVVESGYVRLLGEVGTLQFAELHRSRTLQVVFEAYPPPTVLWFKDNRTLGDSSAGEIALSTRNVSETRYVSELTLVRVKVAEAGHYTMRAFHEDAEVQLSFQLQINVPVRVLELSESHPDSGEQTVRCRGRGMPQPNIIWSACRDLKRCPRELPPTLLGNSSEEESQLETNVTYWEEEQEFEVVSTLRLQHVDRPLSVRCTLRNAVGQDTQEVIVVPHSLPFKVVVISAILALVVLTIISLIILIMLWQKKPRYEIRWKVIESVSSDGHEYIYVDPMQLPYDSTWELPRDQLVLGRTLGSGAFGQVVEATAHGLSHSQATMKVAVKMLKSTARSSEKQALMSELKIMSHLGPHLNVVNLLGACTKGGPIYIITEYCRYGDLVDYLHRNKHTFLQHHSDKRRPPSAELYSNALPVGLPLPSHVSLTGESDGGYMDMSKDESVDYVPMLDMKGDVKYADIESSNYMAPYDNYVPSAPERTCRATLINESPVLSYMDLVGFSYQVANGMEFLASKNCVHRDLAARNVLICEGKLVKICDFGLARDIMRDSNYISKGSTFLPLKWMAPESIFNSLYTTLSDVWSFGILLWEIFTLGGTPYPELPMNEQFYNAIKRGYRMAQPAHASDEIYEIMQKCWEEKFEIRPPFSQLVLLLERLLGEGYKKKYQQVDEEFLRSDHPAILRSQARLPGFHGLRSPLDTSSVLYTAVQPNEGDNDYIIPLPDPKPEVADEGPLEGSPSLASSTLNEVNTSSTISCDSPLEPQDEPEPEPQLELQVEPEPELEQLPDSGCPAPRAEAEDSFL

[29] = Cytotoxicity against human U266 cells after 96 hrs by Cell-Titer Blue assay; type: functional; conditions: U-266, 96 h

CN1CCN(c2ccc(Nc3ncc4cc(C#N)c(=O)n(C5CCCC5)c4n3)cc2)CC1 [NARAZACICLIB]
GI50 2008: 1500 nM
Activity (MCF7 [1]): Active
Activity (MDA-MB-231 [2]): Active
GI50 (K562): 100 nM
pIC50 (K562): 7.30
pIC50 [3]: 7.91
inhibition [4]: Active
GI50 (A549): 200 nM
Activity (Mus musculus [5]): Non-toxic
GI50 [6]: 150 nM
pIC50 [7]: 7.96
GI50 (HeLa): 750 nM
GI50 [8]: 300 nM
Activity (MCF7 [9]): Dose-dependent effect
GI50 (NCI-N87): 900 nM
pIC50 (CDK6/cyclin D1): 8.01
GI50 [10]: 25 nM
GI50 [11]: 300 nM
GI50 [12]: 750 nM
GI50 [13]: 100 nM
Activity (MDA-MB-231 [14]): Dose-dependent effect
GI50 (SW480): 90 nM
Activity (MDA-MB-231 [15]): Active
Activity (MCF7 [16]): Active
Activity (Mus musculus [17]): Non-toxic
GI50 [18]: 100 nM
GI50 [19]: 100 nM
pIC50 [20]: 7.27
GI50 (MDA-MB-468): 2000 nM
GI50 (SK-OV-3): 750 nM
pIC50 [21]: 8.42
GI50 (HCT-15): 300 nM
GI50 (DU-145): 50 nM
GI50 [22]: 100 nM
Activity (MDA-MB-231 [23]): Active
GI50 at 96 h [24]: 5000 nM
inhibition (MDA-MB-231 [25]): Active
Activity (MCF7 [26]): Active
GI50 [27]: 200 nM
pIC50 [28]: 7.59
GI50 [29]: 200 nM
